Consider one molecule from ChEMBL document CHEMBL2375259, “Arylpiperazines as fatty acid transport protein 1 (FATP1) inhibitors with improved potency and pharmacokinetic properties” (Bioorg Med Chem Lett, 2013).

Series [1] is described as follows: Metabolic stability in mouse liver microsomes assessed as compound remaining after 0.5 hr. It is filed as ADME, Microsome. Conditions: read-out: Stability. The gist of the method: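 Test compound incubated 0.5 h with mouse liver microsomes. Result given as percent of parent remaining.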
(Liver microsomes are a subcellular fraction often used to study metabolism.)

Series [2] can be described thus: Plasma protein binding in mouse at 10 mg/kg, po. It is filed as ADME, organism-based. Further details: dose 10 mg/kg, route oral. The conditions noted are these: read-out: PPB (converted). The gist of the method:
(§1)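 Unbound fraction (%) measured in mouse plasma.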

Series [3] deals with Mus musculus. The experiment in a line: In vivo inhibition of FATP1 in high-fat diet fed mouse assessed as decrease in triglyceride content in soleus muscle at 10 to 100 mg/kg, po after 4 weeks. It counts as functional, organism-based. In a few lines:
(§2)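 Mice kept on a high-fat diet for 4 weeks and given the compound orally at 3/10/30, 10/30/100 or 1/10/100 mg/kg. The 1–100 mg/kg series was run for 3 weeks. Triglyceride content measured in liver, white gastrocnemius and soleus, compared against HFD vehicle controls, P < 0.05.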

A short description of series [4]: Cmax in mouse at 10 mg/kg, po. It is filed as ADME, organism-based. Further details: dose 10 mg/kg, route oral. Conditions: in vivo. In a few lines: (§3)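 Single 10 mg/kg oral dose to mice in DMA/PG/(20% HPβCD in saline) 10/10/80. Values are the mean of three mice.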
A short description of series [5]: Tmax in mouse at 10 mg/kg, po. It is filed as ADME, organism-based. Further details: dose 10 mg/kg, route oral. Conditions: in vivo. In a few lines: as §3
The nature of series [6]: Solubility in Japanese Pharmacopoeia first fluid. It counts as physicochemical. The conditions noted are these: pH 1.2.
In series [7] the test system is Mus musculus. The experiment in a line: In vivo inhibition of FATP1 in high-fat diet fed mouse assessed as decrease in triglyceride content in white gastrocnemius muscle at 10 to 100 mg/kg, po after 4 weeks. It is filed as functional, organism-based. The gist of the method:
as §2

The nature of series [8]: Oral bioavailability in mouse at 10 mg/kg. It counts as ADME, organism-based. Conditions: in vivo.
Series [9] in a line: AUC in mouse at 10 mg/kg, po. It is filed as ADME, organism-based. Set-up: dose 10 mg/kg, route oral. The conditions noted are these: plasma. In a few lines:
as §3

Series [10] has as its target Long-chain fatty acid transport protein 1 (Mus musculus, UniProt Q60714). The series is described as follows: Inhibition of mouse FLAG-tagged FATP1-mediated [1-14C] oleic acid conversion to [1-14C] oleoyl-CoA after 20 mins by scintillation counting analysis. In a few lines:
(§4)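 Purified FLAG-tagged human or mouse FATP1 run in a cell-free acyl-CoA synthetase assay. Protein incubated with 10 µM [1-14C]oleic acid, 0.5 mM ATP, 0.5 mM CoA, 5 mM MgCl2, 30 mM NaCl, 0.05% Triton X-100 and 2 mM DTT in 100 mM Tris-HCl pH 7.4 for 20 min at 37 °C. Free oleate removed by heptane washes. Aqueous-phase radioactivity counted by scintillation. FLAG-luciferase background subtracted. IC50 is the mean of n ≥ 2.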

In series [11] the test system is Mus musculus. The experiment in a line: Free Cmax in mouse at 10 mg/kg, po. It counts as ADME, organism-based. Further details: dose 10 mg/kg, route oral. Conditions: in vivo. The gist of the method:
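Free Cmax calculated as plasma unbound fraction (%) multiplied against the […], from mice given 10 mg/kg orally in DMA/PG/(20% HPβCD/saline) 10/10/80, n = 3.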

Series [12] can be described thus: 1-Octanol-phosphate buffered saline distribution coefficient, log D of the compound at pH 7.4. It counts as physicochemical. The gist of the method: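 logD measured by partitioning between 1-octanol and phosphate-buffered saline, pH 7.4.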
Series [13] in a line: Clearance in mouse at 5 mg/kg, iv. It counts as ADME, organism-based. Set-up: dose 5 mg/kg, route intravenous. The conditions noted are these: in vivo.
Series [14] addresses Long-chain fatty acid transport protein 1 (Homo sapiens, UniProt Q6PCB7). The series is described as follows: Inhibition of human FLAG-tagged FATP1-mediated [1-14C] oleic acid conversion to [1-14C] oleoyl-CoA after 20 mins by scintillation counting analysis. The gist of the method: as §4
For series [15], the system named is Mus musculus. The experiment in a line: In vivo inhibition of FATP1 in high-fat diet fed mouse assessed as decrease in triglyceride content in liver at 10 to 100 mg/kg, po after 4 weeks. It counts as functional, organism-based. In a few lines: as §2
Series [16] in a line: Fraction unbound in mouse plasma at 10 mg/kg, po. It is filed as ADME, organism-based. Set-up: dose 10 mg/kg, route oral. In a few lines: as §1
Series [17] can be described thus: Volume of distribution in mouse at 5 mg/kg, iv. It counts as ADME, organism-based. Set-up: dose 5 mg/kg, route intravenous. Conditions: in vivo.
Series [18] is described as follows: Solubility in Japanese Pharmacopoeia second fluid. The conditions noted are these: pH 6.8. It is filed as physicochemical.
Series [19] is described as follows: Ratio of drug uptake in soleus muscle to plasma in mouse at 10 mg/kg, po after 1 week of repeated compound administration. It is filed as ADME, organism-based. Set-up: dose 10 mg/kg, route oral. In a few lines:
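Mice received repeated oral dosing at 10 mg/kg for 1 week. Soleus and plasma concentrations measured 3 h after dosing. Kp taken as the soleus-to-plasma ratio.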

Converted amounts (≈) assume the structure as drawn. The source made the active and inactive calls. The calls are words filed in the database; no cut-off is given here.

Sequence of Long-chain fatty acid transport protein 1 (Mus musculus, UniProt Q60714) (Q60714 whole entry): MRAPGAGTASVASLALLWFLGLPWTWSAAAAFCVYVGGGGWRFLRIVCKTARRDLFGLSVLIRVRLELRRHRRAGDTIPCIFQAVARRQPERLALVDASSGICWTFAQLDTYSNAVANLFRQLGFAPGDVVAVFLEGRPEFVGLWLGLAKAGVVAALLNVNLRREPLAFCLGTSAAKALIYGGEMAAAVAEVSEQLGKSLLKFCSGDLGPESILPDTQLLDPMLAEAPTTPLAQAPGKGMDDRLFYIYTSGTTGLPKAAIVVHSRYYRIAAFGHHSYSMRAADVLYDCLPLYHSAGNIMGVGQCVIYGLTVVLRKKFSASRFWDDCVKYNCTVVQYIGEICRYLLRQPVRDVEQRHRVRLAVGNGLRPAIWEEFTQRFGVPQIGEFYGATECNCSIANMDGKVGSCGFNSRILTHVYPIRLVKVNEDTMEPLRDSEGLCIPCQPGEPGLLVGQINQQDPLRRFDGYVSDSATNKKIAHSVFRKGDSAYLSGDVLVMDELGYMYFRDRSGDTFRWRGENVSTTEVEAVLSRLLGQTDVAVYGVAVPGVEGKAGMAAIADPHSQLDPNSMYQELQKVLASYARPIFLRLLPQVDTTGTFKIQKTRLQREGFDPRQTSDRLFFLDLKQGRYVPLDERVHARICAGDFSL
Sequence of Long-chain fatty acid transport protein 1 (Homo sapiens, UniProt Q6PCB7) (Q6PCB7 whole entry): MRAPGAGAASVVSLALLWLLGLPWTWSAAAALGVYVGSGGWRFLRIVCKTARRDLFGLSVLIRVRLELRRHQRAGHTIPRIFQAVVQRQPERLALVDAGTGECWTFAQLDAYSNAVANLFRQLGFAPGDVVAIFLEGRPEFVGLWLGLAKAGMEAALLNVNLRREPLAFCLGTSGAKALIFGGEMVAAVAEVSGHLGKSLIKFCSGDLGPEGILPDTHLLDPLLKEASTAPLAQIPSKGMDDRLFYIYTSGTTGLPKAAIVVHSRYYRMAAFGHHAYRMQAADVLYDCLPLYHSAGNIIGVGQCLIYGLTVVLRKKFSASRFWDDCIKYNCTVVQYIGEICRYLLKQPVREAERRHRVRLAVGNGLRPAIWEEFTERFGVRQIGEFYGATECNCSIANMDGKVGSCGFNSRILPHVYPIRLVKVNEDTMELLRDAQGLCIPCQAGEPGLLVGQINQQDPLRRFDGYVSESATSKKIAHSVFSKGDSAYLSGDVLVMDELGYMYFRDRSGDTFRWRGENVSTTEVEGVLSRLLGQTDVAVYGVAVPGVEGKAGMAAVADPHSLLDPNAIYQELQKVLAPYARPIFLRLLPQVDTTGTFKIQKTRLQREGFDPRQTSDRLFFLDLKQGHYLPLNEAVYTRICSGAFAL

For `CC1CCc2sc(NC(=O)CN3CCN(c4ccc(F)cc4)CC3)nc2C1` (centres undefined), in [1], the remaining at 0.5 h amounted to 30%. For the same molecule, the fraction unbound in series [2] and in [16] was 0.0043 each time. Also, the inhibition entry in series [3], in series [7] and in series [15] was “inactive” in each case. Moreover, the peak concentration (Cmax) (commonly the peak of the concentration-time curve) in series [4] was 1800 ng/mL. Further, the Tmax (usually the time at which the peak concentration occurs) in series [5] was found to be 15 min. Further, the solubility – broadly, the concentration that dissolves in the medium under given conditions – in [6] turned out to be 540 µg/mL (≈ 1390 µM); in [18], 0.7 µg/mL (≈ 1.8 µM). In addition, in [8], the bioavailability (commonly dose-corrected exposure relative to a reference, in per cent) was found to be 62%. Also, in series [9], the area under the curve (AUC) (as a rule, concentration integrated over time) is 2300 ng·h/mL. Besides, the half-maximal inhibitory concentration (IC50) (in general, the point on the concentration scale where inhibition reaches its midpoint) in series [10] was 5100 nM; in series [14], 26 nM. Moreover, the fCmax in series [11] is 0.0077 µg/mL. Besides, the logD (commonly lipophilicity at a set pH, counting ionised and neutral species) in [12] stood at 5.1. Also, in series [13], the clearance (commonly the volume of plasma or blood freed of the substance per unit of time) turned out to be 46 mL/min/kg. Further, in series [17], the Vd (usually the apparent volume that relates the amount in the body to the concentration in plasma or blood) amounted to 1.5 L/kg. In [19], the Kp (usually tissue or fluid exposure divided by exposure in the circulation) at 168 h came out at 0.33.
